# Test results published in ChEMBL document CHEMBL4145468, “Synthesis and biological evaluation of new steroidal pyridines as potential anti-prostate cancer agents” (Eur J Med Chem, 2018).
# Activity calls are given as the source filed them. The rule behind the calls is not given here.
# How the values were obtained:
# PC-3 [1] = experiment: Induction of apoptosis in human PC3 cells assessed as necrotic cells at 0.5 uM after 48 hrs by AnnexinV-FITC/propidium iodide staining-based flow cytometric analysis (reference value: 0.5%); assay type: functional
# PC-3 [2] = experiment: Anti-invasive activity in human PC3 cells after 48 hrs by matrigel-coated transwell assay; assay type: functional, cell-based
# PC-3 [3] = experiment: Induction of apoptosis in human PC3 cells assessed as formation of apoptotic bodies at 0.5 to 2 uM after 48 hrs by Hoechst 33258 staining-based fluorescence microscopic analysis; assay type: functional, cell-based
# Outline: (§1)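 PC-3 cells, 3×10^5/well, grown 48 h, then treated with compound at varying concentrations 48 h. Methanol-fixed ~20 min, stained with 5 ug/mL Hoechst-33258 in PBS with 0.5% Triton X-100 in dark ≥30 min; nuclear condensation/fragmentation scored by UV fluorescence microscopy.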
# PC-3 [4] = experiment: Induction of apoptosis in human PC3 cells assessed as chromatin shrinkage at 0.5 to 2 uM after 48 hrs by Hoechst 33258 staining-based fluorescence microscopic analysis; assay type: functional, cell-based; outline: as §1
# PC-3 [5] = experiment: Antiproliferative activity against human PC3 cells after 72 hrs by MTT assay; assay type: functional, cell-based; settings: PC-3, 72 h
# Outline: (§2)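 Exponentially growing cells, 4×10^3/well, attached 24 h, then medium replaced with fresh medium holding graded compound concentrations for 72 h. MTT (5 mg/mL stock) added for 4 h, formazan dissolved in DMSO, absorbance at 570 nm; IC50 calculated from dose-response data.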
# PC-3 [6] = experiment: Cell cycle arrest in human PC3 cells assessed as accumulation of cells at G1 phase at 2 uM after 48 hrs by RNase/propidium iodide staining-based flow cytometric analysis (reference value: 61.95%); assay type: functional
# PC-3 [7] = experiment: Cell cycle arrest in human PC3 cells assessed as accumulation of cells at G2 phase at 0.5 uM after 48 hrs by RNase/propidium iodide staining-based flow cytometric analysis (reference value: 7.17%); assay type: functional
# PC-3 [8] = experiment: Induction of apoptosis in human PC3 cells assessed as increase in caspase-9 activation after 48 hrs by Western blot analysis; assay type: functional, cell-based
# Outline: (§3)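 PC-3 cells treated 48 h with compound at several concentrations, lysed in NP-40/SDS/deoxycholate buffer with PMSF. Equal lysate amounts resolved by SDS-PAGE, transferred to nitrocellulose, blocked in 5% milk 2 h, primary antibody overnight at 4 °C, HRP secondary, ECL detection; GAPDH as loading control.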
# PC-3 [9] = experiment: Cell cycle arrest in human PC3 cells assessed as accumulation of cells at G2 phase at 2 uM after 48 hrs by RNase/propidium iodide staining-based flow cytometric analysis (reference value: 7.17%); assay type: functional
# PC-3 [10] = experiment: Antimigratory activity in human PC3 cells assessed as increase in occludin at 0.5 to 2 uM after 48 hrs by Western blot analysis; assay type: functional, cell-based; outline: as §3
# PC-3 [11] = experiment: Antimigratory activity in human PC3 cells after 48 hrs by wound-healing assay; assay type: functional, cell-based
# Outline: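 PC-3 cells seeded at 3×10^5/well, grown to 80–90% confluence, monolayer scratched with pipette tip, washed, then exposed to compound (0, 0.5, 1.0, 2.0 μM) for 48 h. Wound photographed by inverted microscopy. At least three experiments.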
# PC-3 [12] = experiment: Induction of apoptosis in human PC3 cells assessed as early apoptotic cells at 2 uM after 48 hrs by AnnexinV-FITC/propidium iodide staining-based flow cytometric analysis (reference value: 0.3%); assay type: functional
# PC-3 [13] = experiment: Cell cycle arrest in human PC3 cells assessed as accumulation of cells at S phase at 0.5 uM after 48 hrs by RNase/propidium iodide staining-based flow cytometric analysis (reference value: 30.89%); assay type: functional
# PC-3 [14] = experiment: Induction of apoptosis in human PC3 cells assessed as early apoptotic cells at 1 uM after 48 hrs by AnnexinV-FITC/propidium iodide staining-based flow cytometric analysis (reference value: 0.3%); assay type: functional
# PC-3 [15] = experiment: Induction of apoptosis in human PC3 cells assessed as late apoptotic cells at 0.5 uM after 48 hrs by AnnexinV-FITC/propidium iodide staining-based flow cytometric analysis (reference value: 0.1%); assay type: functional
# PC-3 [16] = experiment: Induction of apoptosis in human PC3 cells assessed as late apoptotic cells at 2 uM after 48 hrs by AnnexinV-FITC/propidium iodide staining-based flow cytometric analysis (reference value: 0.1%); assay type: functional
# LNCaP = experiment: Antiproliferative activity against human LNCAP cells after 72 hrs by MTT assay; assay type: functional, cell-based; outline: as §2
# PC-3 [17] = experiment: Cell cycle arrest in human PC3 cells assessed as accumulation of cells at G1 phase at 0.5 uM after 48 hrs by RNase/propidium iodide staining-based flow cytometric analysis (reference value: 61.95%); assay type: functional
# PC-3 [18] = experiment: Cell cycle arrest in human PC3 cells assessed as accumulation of cells at S phase at 2 uM after 48 hrs by RNase/propidium iodide staining-based flow cytometric analysis (reference value: 30.89%); assay type: functional
# PC-3 [19] = experiment: Antimigratory activity in human PC3 cells assessed as decrease in vimentin at 0.5 to 2 uM after 48 hrs by Western blot analysis; assay type: functional, cell-based; outline: as §3
# PC-3 [20] = experiment: Induction of apoptosis in human PC3 cells assessed as increase in caspase-3 activation after 48 hrs by Western blot analysis; assay type: functional, cell-based; outline: as §3
# PC-3 [21] = experiment: Induction of apoptosis in human PC3 cells assessed as cell rounding at 0.5 to 2 uM after 48 hrs by Hoechst 33258 staining-based fluorescence microscopic analysis; assay type: functional; outline: as §1
# GES1 = experiment: Antiproliferative activity against human GES-1 cells after 72 hrs by MTT assay; assay type: cell-based; settings: GES1, 72 h; outline: as §2
# PC-3 [22] = experiment: Induction of apoptosis in human PC3 cells assessed as viable cells at 0.5 uM after 48 hrs by AnnexinV-FITC/propidium iodide staining-based flow cytometric analysis (reference value: 99.1%); assay type: functional; settings: PC-3, 48 h, read-out: Activity
# PC-3 [23] = experiment: Cell cycle arrest in human PC3 cells assessed as accumulation of cells at G1 phase at 1 uM after 48 hrs by RNase/propidium iodide staining-based flow cytometric analysis (reference value: 61.95%); assay type: functional
# PC-3 [24] = experiment: Induction of apoptosis in human PC3 cells assessed as late apoptotic cells at 1 uM after 48 hrs by AnnexinV-FITC/propidium iodide staining-based flow cytometric analysis (reference value: 0.1%); assay type: functional
# MGC-803 = experiment: Antiproliferative activity against human MGC803 cells after 72 hrs by MTT assay; assay type: functional, cell-based; settings: MGC-803, 72 h; outline: as §2
# PC-3 [25] = experiment: Induction of apoptosis in human PC3 cells after 48 hrs by AnnexinV-FITC/propidium iodide staining-based flow cytometric analysis; assay type: functional, cell-based
# ECa-109 cell line = experiment: Antiproliferative activity against human EC109 cells after 72 hrs by MTT assay; assay type: functional, cell-based; settings: ECa-109, 72 h; outline: as §2
# PC-3 [26] = experiment: Induction of apoptosis in human PC3 cells assessed as viable cells at 1 uM after 48 hrs by AnnexinV-FITC/propidium iodide staining-based flow cytometric analysis (reference value: 99.1%); assay type: functional; settings: PC-3, 48 h, read-out: Activity
# PC-3 [27] = experiment: Induction of apoptosis in human PC3 cells assessed as viable cells at 2 uM after 48 hrs by AnnexinV-FITC/propidium iodide staining-based flow cytometric analysis (reference value: 99.1%); assay type: functional; settings: PC-3, 48 h, read-out: Activity
# PC-3 [28] = experiment: Induction of apoptosis in human PC3 cells assessed as early apoptotic cells at 0.5 uM after 48 hrs by AnnexinV-FITC/propidium iodide staining-based flow cytometric analysis (reference value: 0.3%); assay type: functional
# PC-3 [29] = experiment: Cell cycle arrest in human PC3 cells assessed as accumulation of cells at G2 phase at 1 uM after 48 hrs by RNase/propidium iodide staining-based flow cytometric analysis (reference value: 7.17%); assay type: functional
# PC-3 [30] = experiment: Inhibition of colony formation in human PC3 cells at 0.5 to 2 uM after 7 days by crystal violet staining-based assay; assay type: functional, cell-based
# Outline: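 About 2000 PC-3 cells/well seeded, after 24 h medium replaced with compound-containing medium for 7 days. Colonies PBS-washed, fixed in 4% paraformaldehyde 30 min, crystal violet stained 30 min, destained with PBS before evaluation. Repeated three times.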
# PC-3 [31] = experiment: Cell cycle arrest in human PC3 cells assessed as accumulation of cells at S phase at 1 uM after 48 hrs by RNase/propidium iodide staining-based flow cytometric analysis (reference value: 30.89%); assay type: functional
# PC-3 [32] = experiment: Antimigratory activity in human PC3 cells assessed as decrease in N-Cadherin at 0.5 to 2 uM after 48 hrs by Western blot analysis; assay type: functional, cell-based; outline: as §3
# PC-3 [33] = experiment: Induction of apoptosis in human PC3 cells assessed as necrotic cells at 2 uM after 48 hrs by AnnexinV-FITC/propidium iodide staining-based flow cytometric analysis (reference value: 0.5%); assay type: functional
# PC-3 [34] = experiment: Antimigratory activity in human PC3 cells assessed as increase in E-cadherin at 0.5 to 2 uM after 48 hrs by Western blot analysis; assay type: functional, cell-based; outline: as §3
# PC-3 [35] = experiment: Antimigratory activity in human PC3 cells after 24 hrs by transwell assay
# PC-3 [36] = experiment: Induction of apoptosis in human PC3 cells assessed as increase in cleaved PARP after 48 hrs by Western blot analysis; assay type: functional, cell-based; outline: as §3
# PC-3 [37] = experiment: Induction of apoptosis in human PC3 cells assessed as necrotic cells at 1 uM after 48 hrs by AnnexinV-FITC/propidium iodide staining-based flow cytometric analysis (reference value: 0.5%); assay type: functional
smiles,measurement,setting,value
CCOc1cc(-c2cccnc2)cc([C@H]2CC[C@H]3[C@@H]4CC=C5C[C@@H](O)CC[C@]5(C)[C@H]4CC[C@]23C)n1,Activity,PC-3 [1],0.5%
same,Activity,PC-3 [2],Dose-dependent effect
same,Activity,PC-3 [3],Active
same,Activity,PC-3 [4],Active
same,IC50,PC-3 [5],1.55 µM
same,Activity,PC-3 [6],53.36%
same,Activity,PC-3 [7],10.92%
same,Activity,PC-3 [8],Dose-dependent effect
same,Activity,PC-3 [9],10.87%
same,Activity,PC-3 [10],Active
same,Activity,PC-3 [11],Dose-dependent effect
same,Activity,PC-3 [12],7.3%
same,Activity,PC-3 [13],33.56%
same,Activity,PC-3 [14],9.1%
same,Activity,PC-3 [15],2.6%
same,Activity,PC-3 [16],14.9%
same,IC50,LNCaP,8.48 µM
same,Activity,PC-3 [17],55.52%
same,Activity,PC-3 [18],35.77%
same,Activity,PC-3 [19],Active
same,Activity,PC-3 [20],Dose-dependent effect
same,Activity,PC-3 [21],Active
same,IC50,GES1,7.76 µM
same,viability at 0.5 µM,PC-3 [22],86.2%
same,Activity,PC-3 [23],55.44%
same,Activity,PC-3 [24],11.7%
same,IC50,MGC-803,2.75 µM
same,Activity,PC-3 [25],Dose-dependent effect
same,IC50,ECa-109 cell line,5.32 µM
same,viability at 1 µM,PC-3 [26],76.7%
same,viability at 2 µM,PC-3 [27],73.3%
same,Activity,PC-3 [28],10.7%
same,Activity,PC-3 [29],11.09%
same,inhibition,PC-3 [30],Active
same,Activity,PC-3 [31],33.48%
same,Activity,PC-3 [32],Active
same,Activity,PC-3 [33],4.6%
same,Activity,PC-3 [34],Active
same,Activity,PC-3 [35],Dose-dependent effect
same,Activity,PC-3 [36],Dose-dependent effect
same,Activity,PC-3 [37],2.5%
